High-throughput results from PubChem BioAssay.
CR mimetic SO = lowers age-related superoxide in aged yeast cells; S. cerevisiae aged cells, superoxide DHE fluorescence; stronger effect = lower value; superoxide response (% of plate mean), % at 10 µM; 330,000 compounds, 0.18% hits;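 active = superoxide response under a set limit, about three screen SD below normal, cut at about 65% in these data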;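 also: yeast aged for seven days with compound at 30 °C before DHE staining; 100% = average MFI of all compound-treated wells on the plate with controls excluded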
MIN6 prolif = inducers of beta-cell replication in MIN6 cells; MIN6 cells proliferation, ATPlite luminescence, 48 h; cells starved in 0.2% serum; 100% = growth in 10% serum; proliferation, % at 10 µM; 330,000 compounds, 0.29% hits;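 active = compounds whose signal lies at least 3.5 SD above the mean of all wells on their plate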;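 also: 0% = DMSO-treated cells in low-serum medium and 100% = 10% serum control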
PG9 Ab binder = small molecules binding HIV-1 gp120 antibody PG9; TR-FRET gp120-PG9 antibody binding; inhibition, % at 6.7 µM; 360,000 compounds, 0.43% hits; AID 624416; in the data active = inhibition above about 8.5%
Rce1 inhib = blocks yeast Ras-converting enzyme. 290,000 compounds, 0.27% hits. calls only. yeast membranes, quenched prenylated peptide cleavage fluorescence. Q03530. AID 2563;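 active = fall in fluorescence gain of 50% or more versus controls, with final raw signal at or below 3038400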;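 also: plate controls were neutral control wells for no effect and wells lacking membranes for full effect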
Target sequence (Q03530 whole entry, looked up): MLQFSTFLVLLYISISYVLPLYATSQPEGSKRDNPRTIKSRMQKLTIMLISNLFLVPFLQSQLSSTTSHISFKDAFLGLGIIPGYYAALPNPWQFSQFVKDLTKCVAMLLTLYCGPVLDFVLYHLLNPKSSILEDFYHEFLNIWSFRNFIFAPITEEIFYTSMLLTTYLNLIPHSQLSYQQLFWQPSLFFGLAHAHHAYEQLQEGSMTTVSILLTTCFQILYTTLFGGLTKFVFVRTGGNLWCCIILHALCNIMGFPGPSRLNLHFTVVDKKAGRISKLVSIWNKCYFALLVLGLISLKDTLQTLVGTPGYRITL
Rev-erbA mod = Rev-erb alpha (human) modulation. P20393. Rev-erbα–FITC-DNA binding, fluorescence polarization, 90 min. 370,000 compounds, 0.79% hits. activity, % at 10 µM;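 active = activity above about 14%, limit read from the data; passing the limit was not always enough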;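 also: 0% = DMSO wells with 35 nM protein and 100% = DMSO wells with 750 nM protein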
UCH37 DUB inh = blocks the human deubiquitinase UCH37. Q9Y5K5. purified proteasome/UCH37, Ub-AMC cleavage fluorescence. inhibition, % (test concentration not listed). 330,000 compounds, 0.33% hits. AID 588478;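 active = mean inhibition over replicate wells above about 20%, limit read from the data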;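 also: 0% = compound-free wells with enzyme and 100% = wells lacking proteasome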
Target sequence (Q9Y5K5 whole entry, looked up): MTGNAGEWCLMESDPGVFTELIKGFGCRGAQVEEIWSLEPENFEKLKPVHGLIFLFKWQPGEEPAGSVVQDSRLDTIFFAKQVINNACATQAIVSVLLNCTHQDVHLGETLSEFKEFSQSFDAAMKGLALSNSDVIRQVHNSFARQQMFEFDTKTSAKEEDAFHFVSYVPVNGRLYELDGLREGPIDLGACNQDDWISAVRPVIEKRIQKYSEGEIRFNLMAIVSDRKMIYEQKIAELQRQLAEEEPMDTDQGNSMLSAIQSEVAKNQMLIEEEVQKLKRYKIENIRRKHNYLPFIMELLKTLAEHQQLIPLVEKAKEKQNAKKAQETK
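Material: Human UCH37 enzyme supplied as purified proteasome complex | Schedule: 30 min compound-proteasome preincubation then 25 min substrate reaction, room temperature | Detection: AMC fluorescence from Ub-AMC cleavage, excitation 355 nm, emission 460 nm | Benchmarks: Wells without proteasome as full block, compound-free enzyme plus substrate as uninhibited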
Active calls of the source: *; i = inactive; nt = no result shown; + = active, no number. Most compounds without a hit are left out; they make up all but 1.9% or so of the library.

SMILES	CR mimetic SO	MIN6 prolif	PG9 Ab binder	Rce1 inhib	Rev-erbA mod	UCH37 DUB inh
NN=C1CCCc2nonc21	nt	nt	nt	nt	nt	1.6
CCN1CCN(CC(O)COc2ccc3c(C)cc(=O)oc3c2)CC1 (centres undefined)	87.9	4.4	-1.8	+	-5.2	-132.0
Nc1nonc1-n1nnc(C(=O)N/N=C/c2ccoc2)c1CSc1ccccc1	119.9	1.3	nt	+	nt	nt
Cc1ccc(-c2nn(-c3ccccc3)cc2/C=C2\SC(=S)N(CC(=O)O)C2=O)cc1	96.2	-7.6	1.3	i	-3.4	21.4*
Cc1ccc(Nc2nc(-c3ccc(S(=O)(=O)N4CCOCC4)cc3)cs2)cc1Cl	113.2	0.0	0.3	+	8.5	-163.1
COc1ccc(CSc2ccc(-c3nc4ccccn4c3NCc3ccccc3)cc2OC)cc1	102.4	-6.6	4.1	+	5.5	-222.6
O=C(Nc1ccc(-c2nc3ncccc3o2)cc1)c1ccc(Br)o1	114.3	-0.3	41.2*	i	22.4	-148.1
CN(N=Cc1ccncc1)c1cnc2ccccc2n1	nt	nt	nt	nt	nt	-81.5
CCOP(=O)(c1ccccc1)c1nc(-c2ccccc2Cl)oc1N1CCCCC1 (centres undefined)	90.6	-5.3	0.9	+	7.3	-34.1
O=S(=O)(O)c1ccc(NN=Cc2ccccc2O)cc1	nt	nt	-5.8	nt	-2.3	22.6*
O=[N+]([O-])c1cccc(C=NNc2nc(N3CCCCC3)nc(N3CCCCC3)n2)c1	nt	nt	nt	nt	nt	3.6
CN1CCN(CCCNC(=O)C2CCN(c3nnc(-n4cccc4)s3)CC2)CC1	103.3	-3.6	-0.1	i	2.3	1.6
O=C(/C=C/c1ccc(Br)cc1)c1ccc(NC2=NCCCS2)cc1	77.4	-6.0	-2.7	i	3.3	5.0
O=C(CC1SC(=O)NC1=O)Oc1ccc(C=NNC(=O)c2ccccc2O)cc1 (centres undefined)	nt	nt	nt	nt	nt	6.5
Cc1cccc(OCC(=O)Nc2cc(C)on2)c1	96.3	-1.2	2.5	i	-2.3	33.6*
CCC1(CC)NC(=O)NC1=O	101.2	3.1	0.1	i	-2.8	31.5*
COc1ccccc1N1CCN(N=Cc2ccc(Cl)c([N+](=O)[O-])c2)CC1	nt	nt	nt	nt	nt	2.4
CCCCc1nc2sc3c(=O)[nH]cnc3c2c2c1CCCC2	112.2	-0.3	3.8	i	12.1	-8.6
Cc1cc(C(=O)NNC(=O)CCN2CCN(c3ccccc3)CC2)c2ccccc2n1	99.2	-1.3	0.2	i	4.2	1.0
O=C(CNC(=O)c1ccc(S(=O)(=O)N2CCCC2)cc1)NN=Cc1ccc(F)cc1	nt	nt	nt	nt	nt	3.1
Cc1ccccc1OCC(=O)NN=Cc1ccc(N(C)C)cc1	nt	nt	nt	nt	nt	-88.1
Nc1nnn(CC(=O)NN=Cc2ccccc2Cl)n1	nt	nt	nt	nt	nt	0.6
CC(C)(C)OC(=O)CNC(=O)c1nc[nH]c1C(=O)N1CCc2ccccc2C1	99.5	0.2	-1.3	i	-5.3	31.4*
C=C(C)CNC(=S)NNC(=O)c1ccncc1	92.4	2.0	0.3	nt	-0.2	1.6
CC(=NNC(=O)c1cccc(S(=O)(=O)N2CCCC2)c1)c1ccncc1	nt	nt	nt	nt	nt	2.7
SMILES	CR mimetic SO	MIN6 prolif	PG9 Ab binder	Rce1 inhib	Rev-erbA mod	UCH37 DUB inh
Cc1cc(C)cc(-n2c(C)cc(C=C(C#N)C#N)c2C)c1	103.2	-2.2	28.1*	i	8.8	-6.2
C=CCn1cc(-c2ccccc2)cc(C#N)c1=O	99.1	0.9	0.8	+	2.9	-113.4
O=C(CNC(=O)c1ccc(F)cc1)NN=Cc1cccnc1	nt	nt	nt	nt	nt	6.3
CCc1ccc2c(c1)C(=NOC)C(=O)N2	nt	nt	nt	nt	nt	5.5
O=C(ON=C1CCCc2ccccc21)c1cccc(Cl)c1	nt	nt	nt	nt	nt	3.5
CC(C)(C)c1csc(NC(=O)c2ccccc2O)n1	101.8	-4.0	0.3	i	4.6	-226.9
COc1ccc(C2C(C(C)=O)=C(C)N=c3sc(=Cc4ccc5c(c4)OCO5)c(=O)n32)cc1 (centres undefined)	nt	nt	nt	nt	nt	-1.6
Cc1ccc(S(=O)(=O)Nc2ccccc2C(=O)NCC2CCCO2)cc1 (centres undefined)	84.6	-0.1	-1.5	+	7.0	-3.5
COc1cc(C=NNC(=O)COc2cccc(F)c2)ccc1OS(=O)(=O)c1ccc(C)cc1	nt	nt	nt	nt	nt	6.6
COc1ccc(C=NNC(=O)c2cccc([N+](=O)[O-])c2)cc1O	nt	nt	nt	nt	nt	4.7
CC[n+]1c(/C=C/N(C)c2ccccc2)oc2ccc(F)cc21	95.7	0.0	-3.5	i	3.6	24.3*
CC(=O)N1c2ccc(Cl)cc2C2C=CCC2C1c1cccc2ccccc12 (centres undefined)	102.0	nt	nt	nt	nt	47.9*
COc1ccc(-c2cc3nc(C)c(CCC(=O)N4CCN(c5ccccn5)CC4)c(C)n3n2)c(OC)c1	88.0	-0.7	-0.8	+	-2.4	-83.9
O=c1[nH]c(Nc2ccccn2)cc2ccccc12	106.6	2.4	-12.4	+	-7.4	nt
Cc1onc(-c2ccccc2Cl)c1C(N)=O	103.0	2.3	-2.4	i	2.2	0.3
COC(=O)COc1ccc(S(=O)(=O)NC2CCCCCC2)cc1	99.8	-3.8	0.3	i	3.1	2.6
Cc1ccc(OCCn2c3ccccc3n3nc(C)c(=O)nc23)cc1	99.9	-1.5	-2.8	+	-0.1	1.3
CCN(CC)CCCNC(=O)c1cc2c(-c3cccc(OC)c3)nn(C)c2s1	73.0	-4.7	2.4	+	-4.0	nt
O=C(O)c1cc(O)c2c(c1)[C@@H]([C@H]1c3cc(C(=O)O)cc(O)c3C(=O)c3c(O[C@@H]4O[C@H](CO)[C@@H](O)[C@H](O)[C@H]4O)cccc31)c1cccc(OC3O[C@H](CO)[C@@H](O)[C@H](O)[C@H]3O)c1C2=O (some centres undefined)	111.7	-0.4	0.9	i	-55.5	31.0*
Cc1ccc(C=NNc2ccc(Cl)nn2)cc1	nt	nt	nt	nt	nt	2.5
Nc1ccc(C(=O)NN=Cc2cn(Cc3cccc(F)c3)c3ccccc23)cc1	nt	nt	nt	nt	nt	-7.2
COc1ccccc1CNC(=O)c1ccccc1N	101.6	-3.4	nt	+	-2.4	-125.6
CC(C)(C)N1C(=O)[C@H]2[C@@H](c3ccc(Br)cc3)N3C(=O)N(c4ccccc4)C(=O)[C@@]3(Cc3ccccc3)[C@H]2C1=O	103.2	-7.0	-0.1	i	-0.7	27.4*
O=[N+]([O-])c1cccc(C=NNC2CCS(=O)(=O)C2)c1 (centres undefined)	nt	nt	nt	nt	nt	2.4
O=C(O)/C=C/c1ccc(O)cc1	82.1	6.0	-2.1	+	0.9	nt
SMILES	CR mimetic SO	MIN6 prolif	PG9 Ab binder	Rce1 inhib	Rev-erbA mod	UCH37 DUB inh
COc1cc(-c2nc3ccccn3c2/N=C/c2ccccc2)ccc1O	101.4	-4.2	-25.5	+	4.5	nt
O=C(NN=C1CC2CC=CC12)c1ccc(Br)cc1 (centres undefined)	nt	nt	nt	nt	nt	4.1
COc1ccc(Nc2nc3ccccc3n3nnnc23)cc1	96.3	6.2	-2.3	i	6.5	-112.0
COc1c(Cl)cc(Cl)cc1C=Nn1cnnc1	nt	nt	nt	nt	nt	-3.2
COc1ccc(-c2c[n+]3c4n2CCCCC4=C(c2ccc(Br)cc2)C3)cc1	80.8	nt	-1.4	+	-3.4	i
O=C(CN1C(=O)/C(=C\c2cccc(Br)c2)Oc2ccccc21)NCC1CCCO1 (centres undefined)	117.3	-3.3	0.6	+	-4.0	i
O=C(NN=C1CCS(=O)(=O)c2ccc(F)cc21)c1ccccn1	nt	nt	nt	nt	nt	2.2
CC(C)CC(C(=O)NC1CCCC1)N(Cc1cccs1)C(=O)c1snc(C(N)=O)c1N (centres undefined)	92.1	1.1	1.1	i	-2.3	-13.5
